Key:
[1] = target: T1, Endothelin receptor type B (Sus scrofa, UniProt P35463); assay: Binding affinity towards endothelin B receptor in porcine cerebellum membranes; assay type: cell membranes, Membrane
T1 sequence (P35463 whole entry): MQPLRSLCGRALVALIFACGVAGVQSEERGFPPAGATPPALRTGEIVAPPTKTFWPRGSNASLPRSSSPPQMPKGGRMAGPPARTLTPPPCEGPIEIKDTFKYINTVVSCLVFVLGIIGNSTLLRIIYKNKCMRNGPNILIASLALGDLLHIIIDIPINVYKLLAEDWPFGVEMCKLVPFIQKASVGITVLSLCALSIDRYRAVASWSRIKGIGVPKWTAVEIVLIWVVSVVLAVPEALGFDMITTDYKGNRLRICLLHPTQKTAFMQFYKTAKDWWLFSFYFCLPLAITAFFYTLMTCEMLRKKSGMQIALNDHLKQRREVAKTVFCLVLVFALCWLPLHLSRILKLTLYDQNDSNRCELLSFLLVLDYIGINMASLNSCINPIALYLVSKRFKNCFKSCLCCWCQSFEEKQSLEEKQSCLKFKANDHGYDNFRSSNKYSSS
Outline: (§1)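 Competitive binding in porcine membranes: aortic smooth muscle for ETA and cerebellum for ETB, run by a previously reported method. Variation was generally within 10%.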

[2] = target: T2, Endothelin-1 receptor (Sus scrofa, UniProt Q29010); assay: Binding affinity towards endothelin A receptor in porcine aortic smooth muscle membranes.; outline: as §1
T2 sequence (Q29010 whole entry): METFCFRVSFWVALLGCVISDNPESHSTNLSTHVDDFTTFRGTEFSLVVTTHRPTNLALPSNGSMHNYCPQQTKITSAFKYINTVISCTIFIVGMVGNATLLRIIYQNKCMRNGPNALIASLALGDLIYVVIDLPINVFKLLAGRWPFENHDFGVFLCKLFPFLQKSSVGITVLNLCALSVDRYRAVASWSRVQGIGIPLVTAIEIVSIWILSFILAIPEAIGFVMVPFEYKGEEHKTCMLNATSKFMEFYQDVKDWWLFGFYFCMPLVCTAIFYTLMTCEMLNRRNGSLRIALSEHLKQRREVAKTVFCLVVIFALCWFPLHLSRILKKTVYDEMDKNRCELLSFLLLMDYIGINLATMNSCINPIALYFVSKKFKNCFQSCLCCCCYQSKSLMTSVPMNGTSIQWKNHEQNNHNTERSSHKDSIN

[3] = target: T3, Endothelin receptor type B (Homo sapiens, UniProt P24530); assay: Binding affinity towards Endothelin B receptor in human girardi heart cell membranes
T3 sequence (P24530 whole entry): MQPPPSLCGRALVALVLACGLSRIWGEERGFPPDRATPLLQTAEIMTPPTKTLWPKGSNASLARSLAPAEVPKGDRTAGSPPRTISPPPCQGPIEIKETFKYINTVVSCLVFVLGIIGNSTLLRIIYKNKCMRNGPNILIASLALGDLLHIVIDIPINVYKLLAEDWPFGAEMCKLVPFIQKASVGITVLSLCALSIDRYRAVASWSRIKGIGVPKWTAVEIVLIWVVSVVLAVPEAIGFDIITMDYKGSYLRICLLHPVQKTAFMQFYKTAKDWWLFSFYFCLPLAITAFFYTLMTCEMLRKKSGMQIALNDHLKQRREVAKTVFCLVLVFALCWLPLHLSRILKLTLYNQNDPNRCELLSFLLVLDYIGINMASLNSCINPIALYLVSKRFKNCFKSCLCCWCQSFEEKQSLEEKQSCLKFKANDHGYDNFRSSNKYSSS
Outline: (§2)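 Membrane binding assay on human receptors. ETA came from the neuroblastoma-derived line SK-N-MC and ETB from Girardi heart cells. Inhibition was expressed as IC50.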

[4] = target: T4, Endothelin-1 receptor (Homo sapiens, UniProt P25101); assay: Binding affinity towards Endothelin A receptor in human neuroblastoma-derived cell line SK-N-MC membranes; assay type: cell-based; outline: as §2
T4 sequence (P25101 whole entry): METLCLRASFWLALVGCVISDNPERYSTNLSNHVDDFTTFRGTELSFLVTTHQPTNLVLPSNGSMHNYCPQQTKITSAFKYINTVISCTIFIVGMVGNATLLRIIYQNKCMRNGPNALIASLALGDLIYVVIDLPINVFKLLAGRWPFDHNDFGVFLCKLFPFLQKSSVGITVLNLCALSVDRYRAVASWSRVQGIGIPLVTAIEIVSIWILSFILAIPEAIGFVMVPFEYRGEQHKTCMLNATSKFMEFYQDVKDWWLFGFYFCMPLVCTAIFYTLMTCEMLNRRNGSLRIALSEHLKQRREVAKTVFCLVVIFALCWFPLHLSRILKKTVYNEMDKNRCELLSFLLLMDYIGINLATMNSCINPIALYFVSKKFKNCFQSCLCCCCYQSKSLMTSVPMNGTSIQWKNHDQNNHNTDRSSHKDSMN

[5] = Ability to antagonize ET-A mediated vasoconstrictor activity in isolated porcine coronary arteries; assay type: functional; settings: read-out: pA2 (converted)
Outline: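 Isolated porcine coronary artery rings were contracted with ET-1, an ETA-mediated response, following a reported method. Antagonism was quantified as a pA2 value.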

[6] = Ability to antagonize ET-1 mediated constriction in rabbit pulmonary arteries; assay type: functional, Oryctolagus cuniculus

Row | Compound | IC50 [1] | IC50 [2] | further results
1 | CCCCCC[C@@H](NC(=O)[C@@H](Cc1c(Br)[nH]c2ccccc12)NC(=O)C(CC(C)C)NC(=O)N1[C@H](C)CCC[C@@H]1C)C(=O)O (stereo not given in full) | 1900 nM | 110 nM | –
2 | Cc1[nH]c2ccccc2c1C[C@H]1NC(=O)[C@H](CC(C)C)NC(=O)[C@@H](C(C)C)NC(=O)[C@@H]2CCCN2C(=O)[C@@H](CC(=O)O)NC1=O | 870 nM | 51 nM | –
3 | Cc1[nH]c2ccccc2c1C[C@H]1NC(=O)[C@H](C2CC2)NC(=O)[C@@H](C(C)C)NC(=O)[C@@H]2CCCN2C(=O)[C@@H](CC(=O)O)NC1=O | 270 nM | 8.1 nM | –
4 | CCCCC(NC(=O)[C@@H](Cc1c(Cl)[nH]c2ccccc12)NC(=O)C(NC(=O)N1[C@H](C)CCC[C@@H]1C)C(C)CC)C(=O)O (stereo not given in full) | 4.6 nM | 51 nM | –
5 | CCCCC(NC(=O)[C@@H](Cc1c(Cl)[nH]c2ccccc12)NC(=O)C(NC(=O)N1[C@H](C)CCC[C@@H]1C)C(C)C)C(=O)O (stereo not given in full) | 4.6 nM | 33 nM | –
6 | CCCCC(NC(=O)[C@@H](Cc1c(Cl)[nH]c2ccccc12)NC(=O)C(NC(=O)N1[C@H](C)CCC[C@@H]1C)C1CC1)C(=O)O (stereo not given in full) | 1.3 nM | 9.3 nM | –
7 | CSCCC(NC(=O)[C@@H](Cc1c(Br)[nH]c2ccccc12)NC(=O)C(CC(C)C)NC(=O)N1[C@H](C)CCC[C@@H]1C)C(=O)O (stereo not given in full) | 4.5 nM | 2.2 nM | –
8 | CSCCC(NC(=O)[C@@H](Cc1c(C)[nH]c2ccccc12)NC(=O)C(CC(C)C)NC(=O)N1[C@H](C)CCC[C@@H]1C)C(=O)O (stereo not given in full) | 13 nM | 8 nM | –
9 | CCCC(NC(=O)[C@@H](Cc1c(Br)[nH]c2ccccc12)NC(=O)C(CC(C)C)NC(=O)N1[C@H](C)CCC[C@@H]1C)C(=O)O (stereo not given in full) | 2.1 nM | 9.2 nM | –
10 | CCCCC(NC(=O)[C@@H](Cc1c(C#N)[nH]c2ccccc12)NC(=O)C(CC(C)C)NC(=O)N1[C@H](C)CCC[C@@H]1C)C(=O)O (stereo not given in full) | 1.6 nM | 470 nM | –
11 | CCCCC(NC(=O)[C@@H](Cc1c(Cl)[nH]c2ccccc12)NC(=O)C(CC(C)C)NC(=O)N1[C@H](C)CCC[C@@H]1C)C(=O)O (stereo not given in full) | 5.6 nM | 15 nM | –
12 | CCCCC(NC(=O)[C@@H](Cc1c(Br)[nH]c2ccccc12)NC(=O)C(CC(C)C)NC(=O)N1[C@H](C)CCC[C@@H]1C)C(=O)O (stereo not given in full) | 2.5 nM | 5.6 nM | –
13 | CCCCC(NC(=O)[C@@H](Cc1c(Cl)[nH]c2ccccc12)NC(=O)C(NC(=O)N1[C@H](C)CCC[C@@H]1C)C1CCCC1)C(=O)O (stereo not given in full) | 2.7 nM | 46 nM | –
14 | CCCCC(NC(=O)[C@@H](Cc1c(C)[nH]c2ccccc12)NC(=O)C(CC(C)C)NC(=O)N1[C@H](C)CCC[C@@H]1C)C(=O)O (stereo not given in full) | 13 nM | 9.6 nM | –
15 | CCCCC(NC(=O)[C@@H](Cc1c(Br)[nH]c2ccccc12)NC(=O)C(CC(C)C)NC(=O)N1CCCCCC1)C(=O)O (stereo not given in full) | 28 nM | 9.1 nM | –
16 | CCCCC(NC(=O)[C@@H](Cc1c(C#N)[nH]c2ccccc12)NC(=O)C(NC(=O)N1[C@H](C)CCC[C@@H]1C)C(C)C(C)C)C(=O)O (stereo not given in full) | 7.1 nM | 810 nM | –

Continued by falling IC50 [1], values first:

Row | IC50 [1] | IC50 [2] | Compound | further results
17 | 2700 nM | 160 nM | CCCCC(NC(=O)[C@@H](Cc1c(Br)[nH]c2ccccc12)NC(=O)C(CC(C)C)NC(=O)N1CCCC1)C(=O)O (stereo not given in full) | –
18 | 1100 nM | 6.7 nM | CC(C)CC(NC(=O)N1[C@H](C)CCC[C@@H]1C)C(=O)N[C@H](Cc1c(Br)[nH]c2ccccc12)C(=O)NC(Cc1c[nH]c2ccccc12)C(=O)O (stereo not given in full) | –
19 | 170 nM | 4.8 nM | Cc1[nH]c2ccccc2c1C[C@@H](NC(=O)C(NC(=O)N1[C@H](C)CCC[C@@H]1C)C1CC1)C(=O)NC(Cc1c[nH]cn1)C(=O)O (stereo not given in full) | –
20 | 110 nM | 26 nM | CCCCC(NC(=O)[C@@H](Cc1c(Br)[nH]c2ccccc12)NC(=O)C(CC(C)C)NC(=O)N1CCCCC1)C(=O)O (stereo not given in full) | –
21 | 99 nM | 2.8 nM | Cc1[nH]c2ccccc2c1C[C@@H](NC(=O)C(CC(C)C)NC(=O)N1[C@H](C)CCC[C@@H]1C)C(=O)NC(Cc1c[nH]cn1)C(=O)O (stereo not given in full) | –
22 | 76 nM | 3.8 nM | CC(C)CC(NC(=O)N1[C@H](C)CCC[C@@H]1C)C(=O)N[C@H](Cc1c(Br)[nH]c2ccccc12)C(=O)NC(Cc1cnc[nH]1)C(=O)O (stereo not given in full) | –
23 | 59 nM | 1.8 nM | Cc1[nH]c2ccccc2c1C[C@H]1NC(=O)[C@H](C2CC2)NC(=O)[C@@H](C2CCCC2)NC(=O)[C@@H]2CCCN2C(=O)[C@@H](CC(=O)O)NC1=O | IC50 ([3]; heart): 130 nM; IC50 ([4]; sk-n-mc): 2.9 nM
24 | 34 nM | 8.1 nM | CCCCC(NC(=O)[C@@H](Cc1c(Br)[nH]c2ccccc12)NC(=O)C(CC(C)C)NC(=O)N1CCCCC1C)C(=O)O (stereo not given in full) | –
25 | 26 nM | 27 nM | CCCCC(NC(=O)[C@@H](Cc1c(Br)[nH]c2ccccc12)NC(=O)C(CC(C)C)NC(=O)N1CCCCCCC1)C(=O)O (stereo not given in full) | –
26 | 15 nM | 4.9 nM | O=C(O)C[C@H]1NC(=O)[C@@H](Cc2c(Br)[nH]c3ccccc23)NC(=O)[C@H](C2CC2)NC(=O)[C@@H](C2CCCC2)NC(=O)[C@@H]2CCCN2C1=O | IC50 ([3]; heart): 29 nM; IC50 ([4]; sk-n-mc): 8.6 nM; Kb [5]: 31.6 nM; pA2 [6]: 5.7
27 | 14 nM | 21 nM | CC(C)CC(NC(=O)[C@@H](Cc1c(Br)[nH]c2ccccc12)NC(=O)C(CC(C)C)NC(=O)N1[C@H](C)CCC[C@@H]1C)C(=O)O (stereo not given in full) | –
28 | 7.9 nM | 20 nM | CCCCC(NC(=O)[C@@H](Cc1c(Cl)[nH]c2ccccc12)NC(=O)C(CCC)NC(=O)N1[C@H](C)CCC[C@@H]1C)C(=O)O (stereo not given in full) | –
29 | 6.2 nM | 14 nM | CCCCC(NC(=O)[C@@H](Cc1c(Cl)[nH]c2ccccc12)NC(=O)C(CC1CC1)NC(=O)N1[C@H](C)CCC[C@@H]1C)C(=O)O (stereo not given in full) | –
30 | 6.1 nM | 9 nM | CCCCC(NC(=O)[C@@H](Cc1c(Cl)[nH]c2ccccc12)NC(=O)C(CCCC)NC(=O)N1[C@H](C)CCC[C@@H]1C)C(=O)O (stereo not given in full) | –
31 | 5.6 nM | 3000 nM | CCCC(NC(=O)[C@@H](Cc1c(C#N)[nH]c2ccccc12)NC(=O)C(NC(=O)N1[C@H](C)CCC[C@@H]1C)C(C)C)C(=O)O (stereo not given in full) | –
32 | 5 nM | 180 nM | CCCCC(NC(=O)[C@@H](Cc1c(CC)[nH]c2ccccc12)NC(=O)C(CC(C)C)NC(=O)N1[C@H](C)CCC[C@@H]1C)C(=O)O (stereo not given in full) | –
33 | 4.2 nM | 9.8 nM | C=CCC(NC(=O)[C@@H](Cc1c(Br)[nH]c2ccccc12)NC(=O)C(CC(C)C)NC(=O)N1[C@H](C)CCC[C@@H]1C)C(=O)O (stereo not given in full) | –
34 | 2.9 nM | 1 nM | CSCCC(NC(=O)[C@@H](Cc1c(C)[nH]c2ccccc12)NC(=O)C(NC(=O)N1[C@H](C)CCC[C@@H]1C)C1CC1)C(=O)O (stereo not given in full) | IC50 [3]: 4 nM; IC50 [4]: 3 nM
35 | 2.9 nM | 5.7 nM | CCCCC(NC(=O)[C@@H](Cc1c(C)[nH]c2ccccc12)NC(=O)C(NC(=O)N1[C@H](C)CCC[C@@H]1C)C1CC1)C(=O)O (stereo not given in full) | –
36 | 1.9 nM | 2.4 nM | CCCSCC(NC(=O)[C@@H](Cc1c(Br)[nH]c2ccccc12)NC(=O)C(CC(C)C)NC(=O)N1[C@H](C)CCC[C@@H]1C)C(=O)O (stereo not given in full) | –
